Screens from PubChem.
Shown are actives, neighbours in structure and some others; about 3.1% of the full set was active somewhere.
CSN deneddyl inh = CSN deneddylation inhibition; Q92905; Purified CSN, SCF-Nedd8-OG deneddylation, fluorescence polarization; inhibition, % at 12.5 µM; 360,000 tested, 0.38% active; AID 651999;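 active means pattern-corrected inhibition above about 35%, with an unprinted fluorescence ratio check between 0.5 and 1.5, limit read from the data, passing the limit was not always enough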;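 further: 0% = enzyme with substrate and 100% = substrate without enzyme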
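Test system: Human Csn5 produced in HEK293T cells | Compound: 12.5 µM single point | Times: 90 min, room temperature | Signal: Fluorescence polarization readout | Read-out basis: % inhibition of substrate cleavage by Csn5 | Controls: no-enzyme wells high, enzyme-with-substrate wells low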
LEDGF integ inh = blocks HIV-1 LEDGF/p75-dependent DNA integration; inhibition, % at 3.7 µM; TR-FRET IN-LEDGF/p75 DNA integration, Eu/Cy5; 370,000 tested, 0.64% active;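 active means inhibition above the screen-wide mean plus 3 SD, cut at about 13% in these data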;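 further: signal is the Cy5 over europium emission ratio at 671 and 618 nm; 0% = plate median of compound wells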
UHRF1 MBD2 ctr = human UHRF1 methylated DNA binding inhibitors. inhibition, % at 4.4 µM. AID 687016. UHRF1 binding to methylated oligo, TR-FRET. Q96T88. 370,000 tested, 0.75% active; in the data active means inhibition above about 21%;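 further: UHRF1 SRA domain binding a hemimethylated CpG hairpin DNA probe; 0% = median of test compound wells and 100% = reference inhibitor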
Target sequence (Q96T88 whole entry, looked up, the tested form may be a part): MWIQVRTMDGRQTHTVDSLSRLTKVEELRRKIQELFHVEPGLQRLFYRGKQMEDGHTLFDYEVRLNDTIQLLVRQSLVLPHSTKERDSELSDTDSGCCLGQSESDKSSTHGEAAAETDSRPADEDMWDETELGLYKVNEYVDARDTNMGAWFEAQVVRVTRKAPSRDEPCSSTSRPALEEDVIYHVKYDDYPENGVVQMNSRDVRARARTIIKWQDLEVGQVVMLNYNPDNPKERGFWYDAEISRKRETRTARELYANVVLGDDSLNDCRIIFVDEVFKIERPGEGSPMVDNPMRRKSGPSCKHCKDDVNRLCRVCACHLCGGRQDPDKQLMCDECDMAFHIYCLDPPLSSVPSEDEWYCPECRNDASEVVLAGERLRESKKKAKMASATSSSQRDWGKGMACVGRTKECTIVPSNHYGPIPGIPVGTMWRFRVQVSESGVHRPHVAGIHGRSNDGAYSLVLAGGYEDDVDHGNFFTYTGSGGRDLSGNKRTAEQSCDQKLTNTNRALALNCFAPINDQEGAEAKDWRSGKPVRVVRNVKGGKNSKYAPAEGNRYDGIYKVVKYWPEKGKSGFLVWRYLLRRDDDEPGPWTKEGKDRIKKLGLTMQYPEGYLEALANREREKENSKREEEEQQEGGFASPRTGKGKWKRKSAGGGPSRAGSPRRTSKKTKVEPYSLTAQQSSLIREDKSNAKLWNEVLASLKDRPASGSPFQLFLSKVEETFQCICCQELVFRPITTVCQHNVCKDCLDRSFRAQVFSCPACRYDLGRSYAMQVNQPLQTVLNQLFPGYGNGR
MBD2 DNA inh = MBD2-methylated oligo binding inhibition; Q9UBB5; TR-FRET, MBD2 binding to methylated oligonucleotide; inhibition, % at 4.4 µM; 370,000 tested, 0.31% active; in the data active means inhibition above about 13%
rCAG binder = molecules binding r(CAG) RNA repeats. 370,000 tested, 1.3% active. inhibition, % at 3 µM. AID 651821. r(CAG) RNA repeat, TO-PRO-1 dye displacement fluorescence;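 active means inhibition above the plate cutoff, the mean of all test compounds on that plate plus 3 SD, cut at about 35% in these data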;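 further: 0% = DMSO alone and 100% = 100 µM mitoxantrone as full dye displacement; higher means more dye released from RNA so lower well fluorescence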
ATG4B inhibitor = ATG4B (human) cysteine protease inhibition | Q9Y4P1 | ATG4B cleavage of LC3-PLA2, NBD-HPC fluorescence, 1 h | inhibition, % at 8.33 µM | 340,000 tested, 0.51% active; in the data active means inhibition above about 40%
IN multimer act = activates HIV-1 integrase multimerization in LEDGF counter-screen | shares compounds with LEDGF integ inh | TR-FRET HIV-1 integrase multimerization, biochemical | activation, % at 7.7 µM | 2,000 tested, 17% active | AID 1053131; in the data active means activation above about 8.9%
TRFRET interf = counter-screen for LEDGF/p75 integration inhibitors: TR-FRET optical interference. shares compounds with LEDGF integ inh. TR-FRET optical interference counterscreen, HIV-1 IN multimerization. inhibition, % at 7.7 µM. 2,000 tested, under 10 active. AID 1053135;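 active means inhibition above the mean over all tested compounds plus 3 SD, which no compound reached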;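 further: 0% = integrase with antibodies and DMSO and 100% = antibodies without integrase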
IN-LEDGF confirm = LEDGF/p75-dependent HIV-1 integration inhibition, confirmation; TR-FRET LEDGF/p75-dependent HIV-1 integration, biochemical; shares compounds with LEDGF integ inh; inhibition, % at 3.7 µM; 2,000 tested, 36% active; in the data active means inhibition above about 14%
An asterisk follows results filed as active.

How did CCOC(=O)c1ccc(NC(=O)Cn2nnc3ccccc32)cc1 do in these assays?
CSN deneddyl inh: -4.7; LEDGF integ inh: -4.6; UHRF1 MBD2 ctr: -2.6; MBD2 DNA inh: 1.5; rCAG binder: -0.7; ATG4B inhibitor: -10.2

What do the screens show for `O=[N+]([O-])c1cccc(/C=C/c2ccncc2)c1`?
CSN deneddyl inh: -1.9; LEDGF integ inh: 19.4*; UHRF1 MBD2 ctr: -9.5; MBD2 DNA inh: 0.5; rCAG binder: 0.8; ATG4B inhibitor: -3.2; IN multimer act: -0.1; TRFRET interf: 0.7; IN-LEDGF confirm: 0.2

What do the screens show for `CC1OC(Oc2c(-c3cc(O)c(O)c(O)c3)oc3cc(O)cc(O)c3c2=O)C(O)C(O)C1O` (stereo unspecified)?
CSN deneddyl inh: 1.7; LEDGF integ inh: 38.6*; UHRF1 MBD2 ctr: 2.4; MBD2 DNA inh: 2.6; rCAG binder: 2.6; ATG4B inhibitor: -21.6; IN multimer act: 41.1*; TRFRET interf: -146.1; IN-LEDGF confirm: 52.7*

How did CN1C(=O)c2cc(NC(=O)Nc3ccc(F)c(F)c3)ccc2OC[C@H]2O[C@@H](CC(=O)O)CC[C@H]21 do in these assays?
LEDGF integ inh: -1.6; UHRF1 MBD2 ctr: -1.1; MBD2 DNA inh: 0.9; rCAG binder: 3.5

What do the screens show for `Cc1ccc(NC(=O)CN(c2ccc(Cl)cc2)S(=O)(=O)c2cc([N+](=O)[O-])ccc2Cl)cc1`?
CSN deneddyl inh: -1.6; LEDGF integ inh: 3.7; UHRF1 MBD2 ctr: 0.4; MBD2 DNA inh: 1.5; rCAG binder: 4.8; ATG4B inhibitor: -11.1

How did CCOc1ccccc1C1NC(=O)NC(C)=C1C(=O)OC1CCCC1C (stereo unspecified) do in these assays?
CSN deneddyl inh: 0.1; LEDGF integ inh: 0.2; UHRF1 MBD2 ctr: 3.6; MBD2 DNA inh: 3.2; rCAG binder: -3.0; ATG4B inhibitor: -2.8

How did CCN(C(=O)CSc1nnc(-c2cccnc2)n1Cc1ccco1)c1ccccc1 do in these assays?
LEDGF integ inh: 2.8; UHRF1 MBD2 ctr: -0.4; MBD2 DNA inh: 4.1; rCAG binder: 2.7

How did O=C(CSc1nc2ccccc2o1)NC(=O)NCc1ccccc1 do in these assays?
CSN deneddyl inh: -0.7; LEDGF integ inh: 29.4*; UHRF1 MBD2 ctr: 3.3; MBD2 DNA inh: 0.3; rCAG binder: 4.1; ATG4B inhibitor: -12.4; IN multimer act: 0.8; TRFRET interf: -3.9; IN-LEDGF confirm: -0.3

How did O=C1NC(c2cccc(Br)c2)=N/C1=C\c1ccco1 do in these assays?
CSN deneddyl inh: 30.2; LEDGF integ inh: 20.7*; UHRF1 MBD2 ctr: -0.5; MBD2 DNA inh: -0.1; rCAG binder: 18.6; ATG4B inhibitor: -6.4; IN multimer act: 3.8; TRFRET interf: -19.8; IN-LEDGF confirm: 8.3

What do the screens show for `CCCC(=O)Nc1ccc2c(c1)C(=O)N(C)[C@H]1CC[C@@H](CC(=O)OC)O[C@@H]1CO2`?
LEDGF integ inh: 3.5; UHRF1 MBD2 ctr: 0.1; MBD2 DNA inh: -1.1; rCAG binder: -0.2

How did COc1cc(C(=O)c2nccc3cc(OC)c(OC)cc23)c([N+](=O)[O-])cc1OC do in these assays?
CSN deneddyl inh: 33.9; LEDGF integ inh: 32.8*; UHRF1 MBD2 ctr: 28.0*; MBD2 DNA inh: -1.9; rCAG binder: -2.8; ATG4B inhibitor: -22.3; IN multimer act: -0.4; TRFRET interf: 1.4; IN-LEDGF confirm: 44.8*

What do the screens show for `O=[N+]([O-])c1c(Nc2ccccn2)cc(Cl)c2nonc12`?
CSN deneddyl inh: -76.0; LEDGF integ inh: 69.9*; UHRF1 MBD2 ctr: 9.2; MBD2 DNA inh: -5.1; rCAG binder: 14.9; ATG4B inhibitor: -2.9; IN multimer act: 2.1; TRFRET interf: -7.3; IN-LEDGF confirm: 40.3*

What do the screens show for `COc1ccc(-c2oc3cc(O)c(OC)c(O)c3c(=O)c2OC)cc1`?
CSN deneddyl inh: 3.7; LEDGF integ inh: -1.4; UHRF1 MBD2 ctr: 1.2; MBD2 DNA inh: -6.1; rCAG binder: 19.2; ATG4B inhibitor: -6.5

How did Cc1ccc(CN2CCN(C(=O)c3ccncc3)CC2)cc1 do in these assays?
CSN deneddyl inh: 5.2; LEDGF integ inh: 75.5*; UHRF1 MBD2 ctr: 1.1; MBD2 DNA inh: -2.3; rCAG binder: -3.7; ATG4B inhibitor: 10.8; IN multimer act: 0.2; TRFRET interf: -1.2; IN-LEDGF confirm: 4.5

Results for CCOC(=O)C1(CCOc2ccccc2)CCN(Cc2ccc(CO)o2)CC1 ?
CSN deneddyl inh: -4.8; LEDGF integ inh: 18.1*; UHRF1 MBD2 ctr: 1.3; MBD2 DNA inh: 6.4; rCAG binder: -5.2; ATG4B inhibitor: 5.9; IN multimer act: 0.4; TRFRET interf: -2.1; IN-LEDGF confirm: 0.8

How did CCOC(=O)c1cnc2c(ccc3ccccc32)c1N do in these assays?
CSN deneddyl inh: 5.3; LEDGF integ inh: 59.6*; UHRF1 MBD2 ctr: -0.1; MBD2 DNA inh: -2.2; rCAG binder: 1.4; ATG4B inhibitor: 4.4; IN multimer act: 7.9; TRFRET interf: -39.9; IN-LEDGF confirm: -0.9

What do the screens show for `Cc1cccc(N2C(=O)CC(Sc3ncn[nH]3)C2=O)c1` (stereo unspecified)?
CSN deneddyl inh: 3.0; LEDGF integ inh: -3.0; UHRF1 MBD2 ctr: -1.6; MBD2 DNA inh: -1.6; rCAG binder: 11.4; ATG4B inhibitor: 3.1

How did O=C(Nc1ccc(NC(=O)c2ccccc2Cl)c(Cl)c1)c1ccccn1 do in these assays?
LEDGF integ inh: 3.2; UHRF1 MBD2 ctr: 1.2; MBD2 DNA inh: 5.3

Results for COc1ccc(N2C(=O)CCC(C(=O)NCCCN3CCC(C)CC3)C2c2ccc(OC)c(OC)c2)cc1 (stereo unspecified) ?
CSN deneddyl inh: -3.5; LEDGF integ inh: -0.7; UHRF1 MBD2 ctr: -1.3; MBD2 DNA inh: -3.1; rCAG binder: -4.6; ATG4B inhibitor: 5.8

How did CC1(C)CC(CC(=O)NC(=S)Nc2ccc([N+](=O)[O-])cc2)C(=O)O1 (stereo unspecified) do in these assays?
CSN deneddyl inh: -1.1; LEDGF integ inh: 1.8; UHRF1 MBD2 ctr: 6.6; MBD2 DNA inh: -1.1; rCAG binder: -3.8; ATG4B inhibitor: 1.0

What do the screens show for `CCn1c(=O)[nH]c2cc(Cl)c(Cl)cc21`?
CSN deneddyl inh: -2.2; LEDGF integ inh: 16.4*; UHRF1 MBD2 ctr: 0.1; MBD2 DNA inh: 0.8; rCAG binder: 1.3; ATG4B inhibitor: -8.2; IN multimer act: -2.5; TRFRET interf: 12.9; IN-LEDGF confirm: -1.0

Results for COc1ccccc1N(/N=C1\Sc2ccccc2C1=O)C(C)=O ?
CSN deneddyl inh: -0.8; LEDGF integ inh: 16.6*; UHRF1 MBD2 ctr: -8.3; MBD2 DNA inh: -7.2; rCAG binder: -2.1; ATG4B inhibitor: -23.0; IN multimer act: 0.3; TRFRET interf: -1.2; IN-LEDGF confirm: 23.3*
